A3G deaminase – APOBEC3G DNA deaminase inhibitors, primary screen, biochemical, fluorescence, single-stranded DNA substrate, uHTS; inhibition, % at 20 µM; recombinant A3G, ssDNA deamination FAM/TAMRA fluorescence; DNA dC->dU-editing enzyme APOBEC-3G (Homo sapiens), Q9HC16; actives 0.28% (n = 330,000);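 active means inhibition of at least 40% at 20 µM, with no more than 30% in the related APOBEC3A deaminase screen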
Target sequence (Q9HC16 whole entry, looked up): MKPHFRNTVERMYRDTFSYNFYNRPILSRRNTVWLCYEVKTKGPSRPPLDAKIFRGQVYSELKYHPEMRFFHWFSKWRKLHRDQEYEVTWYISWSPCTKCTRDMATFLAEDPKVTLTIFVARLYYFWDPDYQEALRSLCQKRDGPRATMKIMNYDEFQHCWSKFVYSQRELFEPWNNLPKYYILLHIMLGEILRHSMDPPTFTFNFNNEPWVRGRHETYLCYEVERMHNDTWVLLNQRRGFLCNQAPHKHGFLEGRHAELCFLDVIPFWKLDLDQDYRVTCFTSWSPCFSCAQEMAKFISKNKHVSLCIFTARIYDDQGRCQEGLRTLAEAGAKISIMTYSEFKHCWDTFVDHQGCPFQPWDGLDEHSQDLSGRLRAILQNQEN
SUMO HTRF inh – inhibitors of in vitro SUMOylation cascade, primary screen, biochemical, HTRF, uHTS | SUMO-conjugating enzyme UBC9 (Homo sapiens), P63279 | HTRF SUMOylation assay, SAE1/SAE2 + UBC9 | inhibition, % at 35 µM | actives 0.36% (n = 290,000) | AID 2006, 2009; in the data active means inhibition above about 50%, passing the limit was not always enough
Target sequence (P63279 whole entry, looked up): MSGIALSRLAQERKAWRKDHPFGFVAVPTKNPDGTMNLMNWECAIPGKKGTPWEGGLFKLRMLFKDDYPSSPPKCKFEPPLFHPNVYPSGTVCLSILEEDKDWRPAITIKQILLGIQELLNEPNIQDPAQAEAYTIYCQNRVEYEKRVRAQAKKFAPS
APOBEC3A inh – APOBEC3A ssDNA deaminase inhibitors, primary screen, selectivity assay for APOBEC3G inhibitor project, biochemical, FAM/TAMRA oligo cleavage fluorescence; DNA dC->dU-editing enzyme APOBEC-3A (Homo sapiens), P31941; recombinant A3A, FAM/TAMRA ssDNA deamination fluorescence; inhibition, % at 20 µM; actives 0.41% (n = 330,000); AID 493011, 2011;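 active means at least 40% inhibition at 20 µM here, with at most 30% in a related deaminase screen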
HKDC1 inhibitor – HKDC1 hexokinase inhibitors, primary screen, biochemical, fluorescence, uHTS; Q2TB90; recombinant HKDC1, G6PDH/diaphorase resazurin coupled fluorescence; inhibition, % at 20 µM; actives 0.16% (n = 340,000);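 active means inhibition above about 35% when tested at 20 µM, limit read from the data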
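Assay system: in-house recombinant HK5 (HKDC1) enzyme. Input: HKDC1 at 5 µg/mL. Medium: Tris pH 8.0 buffer with MgCl2, Tween-20, BSA, BME. Dosing: single 20 µM dose. Schedule: 90 min reaction incubation at room temperature, dark. Signal: resazurin-to-resorufin fluorescence via G6PDH and diaphorase coupling, 525/613 nm. Controls: DMSO-enzyme wells negative, buffer-substituted wells positive.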
PfG6PD inh – PfG6PD enzyme inhibitors, primary screen, biochemical, fluorescence intensity, uHTS | PfGluPho enzyme, NADPH resazurin-diaphorase fluorescence | AID 504690, 2011 | glucose-6-phosphate dehydrogenase-6-phosphogluconolactonase (Plasmodium falciparum 3D7) | actives 0.78% (n = 350,000) | inhibition, % at 20 µM;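 active means inhibition reaching at least a set limit at 20 µM in the primary screen, cut at about 59% in these data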
PfM18AAP inh – PfM18AAP inhibitors, malaria aminopeptidase, primary screen, biochemical, QFRET, recombinant enzyme; M18 aspartyl aminopeptidase (Plasmodium falciparum 3D7); inhibition, % at 7.35 µM; H-Glu-NHMec fluorogenic cleavage; actives 1.2% (n = 290,000);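 active means inhibition above the campaign mean inhibition over all tested compounds plus 3 SD, cut at about 28% in these data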
A3A conf – APOBEC3A deaminase inhibitors, retest, confirmation, selectivity assay for APOBEC3G inhibitor project, biochemical, single concentration, fluorescence readout. recombinant A3A, ssDNA deaminase UDG fluorescence assay. actives 63% (n = 1,400). inhibition, % at 20 µM. shares compounds with APOBEC3A inh;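 active means inhibition reaching a set limit, 80% of the first screen's cutoff, at 20 µM in any replicate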
UDG ctr A3A – E. coli UDG inhibitors, confirmation, counter-screen for APOBEC3A inhibitor project, biochemical, single concentration, fluorescence, FAM/TAMRA oligo; shares compounds with APOBEC3A inh; AID 504714, 2011; inhibition, % at 20 µM; 1,000 tested, under 10 active; UDG counterscreen, FAM/TAMRA uracil oligo fluorescence; call rule not given here
A number is an active result; . = inactive; / = not tested or not shown. The list is not random: actives were taken first. Their share in the collection is about 2.4%.

SMILES	A3G deaminase	SUMO HTRF inh	APOBEC3A inh	HKDC1 inhibitor	PfG6PD inh	PfM18AAP inh	A3A conf	UDG ctr A3A
CCN(CC)C(=O)Cn1c(C)c(/C=C/c2cc[n+](C)cc2)c2ccccc21	.	.	64	.	.	.	62	.
COc1ccc(NC2=NC(=S)N(c3ccccc3C)C23CCCCC3)cc1	.	.	.	.	.	.	/	/
CCCOc1ccc(C(=O)Nc2ccccc2[N+](=O)[O-])cc1	.	/	76	.	.	.	.	.
CCN1C(=NCCOC)N[C@@H](c2cccs2)C(C(=O)OC)=C1C	.	.	58	.	.	.	67	.
O=C(NCc1ccc(Cl)cc1)c1ccc(CNc2c(N3CCCC3)c(=O)c2=O)cc1	.	.	.	.	.	.	/	/
Cc1cc(C(=O)N/N=C/c2cc(Br)c(Br)o2)n[nH]1	.	.	58	.	.	.	37	.
Cc1ccc(CCCOC(=O)C[N+]2(C)CCOCC2)cc1	.	.	42	.	.	.	89	.
O=c1oc(-c2ccc(O)c(O)c2)cc2cccc(O)c12	.	/	.	.	.	/	/	/
COc1ccc(C(=O)CC(c2ccccc2)C2C(=O)CCCC2=O)cc1 (stereo unspecified)	.	.	.	.	.	31	/	/
N=C1/C(=C/c2ccco2)C(=O)N=C2SC(CC(=O)N3CCCC3)=NN12	.	.	51	.	.	.	42	.
CC(=O)N1CCN(CCN(CC2C(C)C=C(C)CC2C)C(C)=O)CC1 (stereo unspecified)	.	.	.	.	.	.	/	/
O=c1oc2ccc(Cl)cc2nc1/C=C(\O)c1cccs1	.	.	.	.	.	.	/	/
O=[N+]([O-])c1c(NCCCO)cc(Sc2ccc(Cl)cc2)c2nonc12	/	.	/	.	.	.	/	/
CN(CCc1ccccc1)C(=O)c1cc(COc2cccc(C(F)(F)F)c2)on1	.	.	.	.	.	.	/	/
CCNc1nc(=S)nc(NCc2ccccc2)[nH]1	.	.	.	/	/	.	/	/
CC1CCN(CCCCOc2ccc([N+](=O)[O-])cc2)CC1	.	.	.	.	.	.	/	/
COc1ccc(C(=O)N2CCc3cc(OC)c(OC)cc3C2c2ccc(OC)c(OC)c2)cc1OC (stereo unspecified)	.	.	59	.	.	.	.	.
CCCCN(C(=O)c1ccco1)C1CCS(=O)(=O)C1 (stereo unspecified)	.	/	65	.	.	/	.	.
CN(C)/C=C(\C#N)C(=O)N/N=C(\CC(=O)C(F)(F)F)c1ccco1	.	.	.	.	.	30	/	/
CCN1C(=NCCOC)N[C@@H](c2cccc(F)c2)C(C(=O)OC)=C1C	.	.	59	.	.	.	71	.
COc1cc(/C(C)=N/Nc2ccc(C(=O)O)cc2)cc(OC)c1OC	.	.	.	.	.	.	/	/
O=C(Cn1cc([N+](=O)[O-])ccc1=O)N1CCCc2ccccc21	.	/	.	.	.	/	/	/
CCCCn1c(N)c(-c2nc3ccccc3o2)c2c([N+](=O)[O-])nn(C)c(=O)c21	.	.	53	.	.	.	.	/
O=C(COc1ccccc1)NNc1nc2ccccc2s1	.	.	.	.	.	.	/	/
CCC(=O)Nc1ccc2nc(SCC(=O)N3CCOCC3)sc2c1	.	.	.	.	.	.	/	/
SMILES	A3G deaminase	SUMO HTRF inh	APOBEC3A inh	HKDC1 inhibitor	PfG6PD inh	PfM18AAP inh	A3A conf	UDG ctr A3A
CC1=C(C(=O)N(C)C)CC(CC(=O)NCCN2CCOCC2)C(=O)N1Cc1ccc(F)cc1 (stereo unspecified)	/	/	/	/	.	/	/	/
CS(=O)(=O)N(CC(=O)N1CCCCC1)Cc1ccc(Cl)cc1	.	.	.	.	.	.	/	/
COCCN(CC(=O)Nc1cccc(C)c1C)C(=O)CN1C(=O)NC2(CCCCC2)C1=O	.	/	41	.	.	/	49	.
O=C(COC(=O)C1CC(=O)N(c2ccccc2)C1)c1ccccc1 (stereo unspecified)	.	.	.	.	.	.	/	/
COc1cccc(/C=N/Nc2ccc([N+](=O)[O-])cc2)c1O	.	.	.	.	.	.	/	/
Cc1ccc(S(=O)(=O)N2CCN(C(=O)COC(=O)CCOc3ccccc3C)CC2)c(C)c1	.	/	47	.	.	/	62	.
CCCNC(=O)CSc1ccc(S(=O)(=O)N(C)C2CCCCC2)cn1	/	/	/	/	.	/	/	/
COc1cccc2cc(C(C)N(CCCN3CCOCC3)C(=S)Nc3c(C)cccc3C)oc12 (stereo unspecified)	.	.	.	.	.	.	/	/
Cn1c(=Nc2ccc(N3CCOCC3)cc2)ccc2ccccc21	.	.	54	.	.	.	.	/
O=C(/C=C/c1ccc(Br)cc1)c1ccc(NC(=O)c2ccco2)cc1	.	.	.	.	.	.	/	/
O=C(O)c1ccc(CSc2nnnn2-c2ccc(F)cc2)cc1	.	.	.	.	.	.	/	/
Nn1c(SCC(=O)Nc2ccc3c(c2)OCCO3)nnc1C(F)(F)F	.	.	61	.	.	.	.	/
O=C(Nc1cc2c(cc1Br)OCCCO2)c1ccccc1	.	.	55	.	.	.	.	/
COc1ccc(C(CC(=O)N2CCCC2)c2c(OC)cc(OC)c3c(-c4ccccc4)cc(=O)oc23)cc1 (stereo unspecified)	.	.	75	.	.	/	76	.
CC(=Nc1cccc(O)c1)c1sc2ccccc2c1O	.	.	.	.	.	31.0	/	/
Cc1cc(Cl)ccc1OCC(=O)N[C@@H](Cc1ccccc1)c1nc2ccccc2[nH]1	.	.	42	.	.	.	.	/
COc1ccccc1NCCC(=O)OCC(=O)NCc1ccco1	.	.	44	.	.	.	24	.
CN(C)CCN1CC(O)=C(c2nc3ccccc3s2)C1=N	.	.	.	.	.	.	/	/
CO/N=C/c1c(-c2ccc(Cl)cc2)nc2cc(C)ccn12	.	.	.	.	.	.	/	/
COc1cc(C(CCN2CCCCC2)c2c(OC)cc(OC)c3c(-c4ccccc4)cc(=O)oc23)cc(OC)c1OC (stereo unspecified)	.	.	.	.	.	/	/	/
Cc1n(C)c2cc(Cl)ccc2[n+]1Cc1ccccc1	.	.	78	.	.	.	65	.
